# Screening results from PubChem BioAssay.
# The list is not random: actives were taken first. Their share in the collection is about 2.7%.
# NR2E3 ag-1: activates human NR2E3 receptor. Q9Y5X4. CHO-S Gal4-NCOR/VP16-NR2E3 two-hybrid, luciferase. inhibition of corepressor binding, % at 3.98 µM. 360,000 compounds, 0.35% hits. AID 602229;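 active = inhibition above the mean of all tested compounds plus 3 SD, cut at about 70% in these data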;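 also: 0% = DMSO with NR2E3 transfected cells and 100% = cells lacking NR2E3 construct; higher means lower luciferase signal from less NR2E3 corepressor binding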
# Target sequence (Q9Y5X4 whole entry, looked up, the tested form may be a part): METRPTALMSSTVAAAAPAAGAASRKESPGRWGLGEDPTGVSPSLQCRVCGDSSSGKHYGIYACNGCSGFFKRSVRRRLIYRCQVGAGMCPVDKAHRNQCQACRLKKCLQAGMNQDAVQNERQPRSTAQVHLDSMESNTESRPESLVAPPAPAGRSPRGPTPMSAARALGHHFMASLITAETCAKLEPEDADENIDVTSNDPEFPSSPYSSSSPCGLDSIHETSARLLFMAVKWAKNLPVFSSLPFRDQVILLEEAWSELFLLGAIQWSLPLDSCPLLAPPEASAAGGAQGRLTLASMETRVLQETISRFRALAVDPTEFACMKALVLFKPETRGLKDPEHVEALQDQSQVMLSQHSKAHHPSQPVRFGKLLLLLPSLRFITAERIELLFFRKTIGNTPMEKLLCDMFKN
# MC4R barr agon: agonists of human melanocortin 4 receptor (MC4R) beta-arrestin; P32245; U2OS MC4R beta-arrestin complementation, luminescence; percent of melanotan II response, DMSO zero; activation, % at 8.9 µM; 360,000 compounds, 0.98% hits;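 active = activation above a per-plate cutoff, the mean activation of sample wells on that plate plus 3 SD, cut at about 8% in these data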
# PG9 Ab binder: binds the HIV-1 gp120 antibody PG9; TR-FRET gp120-PG9 antibody binding; AID 624416; 360,000 compounds, 0.43% hits; inhibition, % at 6.7 µM; in the data active = inhibition above about 8.5%
# NR2E3 ag-2: activates human photoreceptor nuclear receptor NR2E3 | Q9Y5X4 | GST-NR2E3/biotin-RetCOR TR-FRET, 1536-well | inhibition of corepressor binding, % at 4.78 µM | 320,000 compounds, 0.12% hits | AID 2300;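 active = percent inhibition above the cutoff of mean plus 3 SD of all tested compounds, set per screening campaign, cut at about 20% in these data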;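 also: 0% = DMSO wells and 100% = biotin wells as full block of FRET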
#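 system = GST-tagged NR2E3 plus biotinylated RetCOR corepressor | input = 1.35 nM GST-NR2E3 | also added = 7 nM biotin-RetCOR | schedule = 5 h incubation at 4 °C | measured by = TR-FRET with europium anti-GST and streptavidin-D2, 340 nm excitation | read-out = percent loss of FRET ratio relative to control wells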
# MC4R antagonist: antagonists of human melanocortin 4 receptor (MC4R); P32245; MC4R-expressing cells, MTII-stimulated cAMP, LANCE TR-FRET; inhibition, % at 6.5 µM; 360,000 compounds, 0.48% hits; AID 540295;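 active = inhibition above its plate's cutoff, the mean of tested wells on that plate plus 3 SD, cut at about 29% in these data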;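 also: 0% = Melanotan II alone and 100% = Melanotan II plus saturating MCL0020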
#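 Assay system: human MC4R-expressing U2OS cells; reagent: Melanotan II stimulation of cells; dosing: 6.5 µM single dose; timing: compound 30 min, challenge 1 h, detection 1 h; signal: TR-FRET cAMP assay; replicates: one well per compound, no replicates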
# NR1D1 modulator: modulators of human Rev-erb alpha DNA binding; P20393; Rev-erbα–FITC-DNA binding, fluorescence polarization, 90 min; activity, % at 10 µM; 370,000 compounds, 0.79% hits;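 active = activity above about 14%, limit read from the data; passing the limit was not always enough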;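 also: 0% = DMSO wells with 35 nM protein and 100% = DMSO wells with 750 nM protein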
# NR2E3 ag conf: NR2E3 agonism confirmed in two-hybrid assay. shares compounds with NR2E3 ag-1. CHO-S mammalian two-hybrid NR2E3-NCOR, luciferase luminescence. inhibition, % at 3.98 µM. 2,300 compounds, 51% hits;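 active = average inhibition above a cutoff equal to the mean inhibition of all tested compounds plus one SD, cut at about 70% in these data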;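 also: 0% = DMSO in NR2E3 cells and 100% = DMSO in cells lacking NR2E3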
# VP16 counter: GAL4-VP16 reporter inhibition in NR2E3 agonist counterscreen | AID 624379 | shares compounds with NR2E3 ag-1 | inhibition, % at 3.98 µM | 2,300 compounds, 29% hits | CHO-S GAL4-VP16 luciferase reporter, luminescence;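 active = mean inhibition above a cutoff equal to the average over all tested compounds plus one standard deviation, cut at about 70% in these data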;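 also: luciferase from a UAS reporter driven by GAL4-VP16 transactivation; 0% = DMSO with VP16-transfected cells and 100% = DMSO with cells lacking VP16; higher means less reporter light so more repression of VP16 activity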
# Active calls of the source: *; / = no result shown.
SMILES,NR2E3 ag-1,MC4R barr agon,PG9 Ab binder,NR2E3 ag-2,MC4R antagonist,NR1D1 modulator,NR2E3 ag conf,VP16 counter
Cc1cc(C)c(NC(=O)CSc2nc3ncc(Cl)cc3[nH]2)c(C)c1,-37,2,3,1,-2,11,/,/
Nc1nc(-c2ccccn2)nc(N)c1Cc1ccc(Cl)cc1Cl,91*,-1,0,3,2,-1,100*,49
COc1ccc(CNC(=O)C(=O)NCC2OCCN2S(=O)(=O)c2ccc(OC)cc2)cc1 (centres undefined),-3,-1,-1,0,12,0,/,/
Nc1cc(S(=O)(=O)Nc2ccccc2Cl)ccc1N1CCCC1,18,0,-3,3,-2,-4,/,/
COc1ccc(NS(=O)(=O)c2ccc3oc4ccccc4c3c2)cn1,88*,4,0,5,-6,1,76*,63
Cc1ccc(C(=O)Sc2cccccc2=O)cc1,101*,-5,-4,-3,-2,-22,-22,-82
O=C(Cn1cnc2ccccc21)Nc1ccc(SC(F)F)cc1,68,-2,-2,4,7,-1,94*,78*
Cc1nn(C)c(C(=O)NCc2ccc(Cl)cc2)c1Cl,61,-1,0,-4,3,-1,89*,75*
CCOCCCNC(=O)C(c1ccc(Cl)cc1)N1CCC2(CC1)OCCO2 (centres undefined),0,1,-1,-2,6,-3,/,/
O=C(NC(Nc1nc2ccc([N+](=O)[O-])cc2s1)(C(F)(F)F)C(F)(F)F)c1cccnc1,101*,2,0,0,5,3,98*,89*
CCOc1ccccc1NC(=O)NC(C)c1ccncc1 (centres undefined),-28,1,-3,2,-3,4,/,/
Cc1cc(Cl)ccc1OC(C)C(=O)Nc1ccc(C(=O)Nc2ccccc2C(=O)O)cc1 (centres undefined),53,1,-1,4,7,2,10,32
CCOc1ccccc1-n1c(SCC(=O)Nc2ccccc2C(=O)O)nc2ccccc2c1=O,50,0,2,3,2,-1,48,15
CCOc1cccc2sc(=NC(=O)c3ccco3)n(CC(=O)OC)c12,-18,0,-1,4,-3,5,/,/
OCCC1CN(Cc2ccsc2)CCN1C1CCCC1 (centres undefined),20,2,0,1,15,-6,/,/
O=c1c2ccccc2sc2ccccc12,-29,-1,-1,/,-1,8,/,/
CCOC(=O)C1CCCN(S(=O)(=O)c2ccc(S(=O)(=O)N3CCCC3)cc2)C1 (centres undefined),32,-1,0,-2,4,-3,/,/
Cc1ccc(S(=O)(=O)Nc2ccc3nc(C)sc3c2)cc1,72*,0,/,2,1,/,88*,76*
O/N=C\c1cccn1-c1nccs1,1,-1,0,-3,6,-4,/,/
CCN1C(=O)/C(=C/C=C2/Sc3ccccc3N2CCO)SC1=S,-25,-3,-2,-1,0,14,/,/
Fc1ccc(NC(=S)N2CCCN(c3ccc(C(F)(F)F)cn3)CC2)c(F)c1,69,0,-3,3,-1,2,91*,77*
NS(=O)(=O)c1ccc(NC(=O)CN2CCCN(S(=O)(=O)c3ccc(F)cc3)CC2)cc1,-1,1,0,0,9,-3,/,/
Nc1ncc(Br)cc1S(=O)(=O)Nc1cc(C(F)(F)F)cc(C(F)(F)F)c1,109*,-3,1,0,7,-3,101*,90*
CCSc1nnc(NC(=O)c2csc3c2CCC(C)C3)s1 (centres undefined),-17,-2,1,5,6,3,/,/
CCOC(=O)N1CCC(NC(=O)c2cn(-c3ccc(OC)cc3)c(=O)c3ccccc23)CC1,-2,0,-2,3,5,-3,/,/
SMILES,NR2E3 ag-1,MC4R barr agon,PG9 Ab binder,NR2E3 ag-2,MC4R antagonist,NR1D1 modulator,NR2E3 ag conf,VP16 counter
Nc1nc(N)nc(-c2cc(O)ccc2O)n1,76*,-2,-2,-1,2,-1,85*,56
COc1ccc(NC(=O)CNC(=O)c2sc3ccccc3c2Cl)c(OC)c1,18,2,0,-2,1,-4,/,/
COc1ccc(S(=O)(=O)N2CCC(C(=O)NCc3ccccn3)CC2)cc1OC,-1,0,1,-1,22,-4,/,/
Cc1cc(C)cc(N=c2c([N+](=O)[O-])nn(-c3ccc4c(c3)OCCO4)n2O)c1,50,-3,-1,-5,6,10,61,12
COc1ccc(-c2ccc(-c3nnn(CC(C)=O)n3)cc2)cc1,-102,-3,2,-2,7,-4,/,/
CCn1c(SCC(=O)Nc2cc(C)ccc2C)nc2c(c1=O)SC(C)C2 (centres undefined),-9,-1,0,3,1,11,/,/
CCc1ccc(-c2nc(CSCC(=O)N3CCN(c4ncccn4)CC3)c(C)o2)cc1,66,-1,1,1,6,2,71*,63
COc1ccc(C2C3=C(CC(C)(C)CC3=O)Nc3cc4c(cc32)OCO4)cc1 (centres undefined),-33,-1,0,3,17,1,/,/
CSCCC(NC(=O)c1ccc([N+](=O)[O-])cc1Cl)C(=O)OCC(=O)N1CCN(C(C)=O)CC1 (centres undefined),-14,-2,-1,-1,11,-2,/,/
CCc1cccc2sc(N3CCN(C(=O)c4ccc([N+](=O)[O-])o4)CC3)nc12,90*,-3,/,-2,9,/,76*,13
CCOc1ccccc1CNS(=O)(=O)c1ccc(-c2cnc(C3CC3)o2)cc1,85*,-4,-2,-4,-16,-4,69,54
Cc1ccc(NC(=O)c2ccccc2NS(=O)(=O)c2ccc(Cl)s2)cc1S(=O)(=O)N1CCOCC1,90*,0,-1,2,7,0,99*,78*
N#Cc1c(NCc2ccccc2)ccnc1NCc1cccnc1,66,3,1,1,6,9,57,56
O=C(O)COCC(=O)Nc1ccc2c(c1)ncn2CCc1ccccc1,2,0,-2,2,10,-2,/,/
O=C(Cc1c[nH]c2ccccc12)N1CCN(c2ccccc2)CC1,0,-2,-1,-5,1,-2,/,/
Cc1ccc(S(=O)(=O)N2[C@@H](c3ccc(Br)cc3)C(C(=O)O)=CC[C@H]2c2ccc(Cl)c(Cl)c2)cc1,76*,-1,-3,/,-4,4,74*,42
CCN(CC)c1nc(-c2ccccn2)nc(-c2ccccc2)c1C#N,83*,-2,0,5,11,0,47,39
